In ChEMBL document CHEMBL1150108, “Isolation of S-n-butylcysteine sulfoxide and six n-butyl-containing thiosulfinates from Allium siculum” (2002) one finds zone of inhibition and inhibition zone (IZ) data, which are given here for 7 molecules.

Holding throughout (type): functional
In experiment [1] the test system is Klebsiella pneumoniae subsp. pneumoniae. Nature of the experiment: Antibacterial activity against Klebsiella pneumoniae subsp. pneumoniae ATCC 13833 at 250 ug/disk after overnight incubation by agar diffusion test. As to conditions: read-out: Diameter of inhibition zone. In outline: (§1)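 Disk diffusion on agar plates seeded with the named strain. Test samples were dissolved in EtOH, and a 10 µL aliquot was applied to a 6 mm paper disk to give 10, 250 or 500 µg per disk. Commercial antibiotic disks served as controls. Plates were incubated overnight at 37 °C, and the diameter of the inhibition zone around each disk was read in mm.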

The test system of experiment [2] is Stenotrophomonas maltophilia. Nature of the experiment: Antibacterial activity against Stenotrophomonas maltophilia ATCC 13637 at 10 ug/disk after overnight incubation by agar diffusion test. As to conditions: for zone of inhibition at 10 µg/disc: read-out: Diameter of inhibition zone. Put shortly: as §1
In general terms: In agar diffusion tests the substance spreads into inoculated agar from a disc or well.

The subject of experiment [3] is Escherichia coli. Nature of the experiment: Antibacterial activity against Escherichia coli ATCC 25922 at 10 ug/disk after overnight incubation by agar diffusion test. The settings on record: read-out: Diameter of inhibition zone. In outline:
as §1

Experiment [4] relates to Streptococcus agalactiae. Put plainly: Antibacterial activity against Streptococcus agalactiae ATCC 13813 at 500 ug/disk after overnight incubation by agar diffusion test. The settings on record: read-out: Diameter of inhibition zone. Put shortly: as §1
Experiment [5] concerns Klebsiella pneumoniae subsp. pneumoniae. Put plainly: Antibacterial activity against Klebsiella pneumoniae subsp. pneumoniae ATCC 13833 at 500 ug/disk after overnight incubation by agar diffusion test. The settings on record: read-out: Diameter of inhibition zone. In outline: as §1
In experiment [6] the test system is Escherichia coli. Put plainly: Antibacterial activity against Escherichia coli ATCC 25922 at 250 ug/disk after overnight incubation by agar diffusion test. As to conditions: read-out: Diameter of inhibition zone. Put shortly: as §1
In experiment [7] the test system is Streptococcus agalactiae. Put plainly: Antibacterial activity against Streptococcus agalactiae ATCC 13813 at 250 ug/disk after overnight incubation by agar diffusion test. As to conditions: read-out: Diameter of inhibition zone. In outline: as §1
Experiment [8] concerns Stenotrophomonas maltophilia. Nature of the experiment: Antibacterial activity against Stenotrophomonas maltophilia ATCC 13637 at 500 ug/disk after overnight incubation by agar diffusion test. As to conditions: read-out: Diameter of inhibition zone. In outline: as §1
The subject of experiment [9] is Stenotrophomonas maltophilia. Nature of the experiment: Antibacterial activity against Stenotrophomonas maltophilia ATCC 13637 at 250 ug/disk after overnight incubation by agar diffusion test. As to conditions: read-out: Diameter of inhibition zone. In outline:
as §1

In experiment [10] the test system is Streptococcus agalactiae. Put plainly: Antibacterial activity against Streptococcus agalactiae ATCC 13813 at 10 ug/disk after overnight incubation by agar diffusion test. The settings on record: for zone of inhibition at 10 µg/disc: read-out: Diameter of inhibition zone. In outline:
as §1

For experiment [11], the system named is Bacillus cereus. Nature of the experiment: Antibacterial activity against Bacillus cereus ATCC 11778 at 500 ug/disk after overnight incubation by agar diffusion test. As to conditions: read-out: Diameter of inhibition zone. Put shortly: as §1
Experiment [12] relates to Klebsiella pneumoniae subsp. pneumoniae. Nature of the experiment: Antibacterial activity against Klebsiella pneumoniae subsp. pneumoniae ATCC 13833 at 10 ug/disk after overnight incubation by agar diffusion test. As to conditions: for zone of inhibition at 10 µg/disc: read-out: Diameter of inhibition zone. Put shortly: as §1
The test system of experiment [13] is Pseudomonas aeruginosa. Put plainly: Antibacterial activity against Pseudomonas aeruginosa ATCC 27853 at 250 ug/disk after overnight incubation by agar diffusion test. As to conditions: read-out: Diameter of inhibition zone. In outline:
as §1

Experiment [14] concerns Staphylococcus aureus. Nature of the experiment: Antibacterial activity against Staphylococcus […] at 250 ug/disk after overnight incubation by agar diffusion test. The settings on record: read-out: Diameter of inhibition zone. In outline:
as §1

Experiment [15] deals with Pseudomonas aeruginosa. Nature of the experiment: Antibacterial activity against Pseudomonas aeruginosa ATCC 27853 at 500 ug/disk after overnight incubation by agar diffusion test. The settings on record: read-out: Diameter of inhibition zone. In outline: as §1
The subject of experiment [16] is Staphylococcus aureus. Put plainly: Antibacterial activity against Staphylococcus […] at 500 ug/disk after overnight incubation by agar diffusion test. As to conditions: read-out: Diameter of inhibition zone. In outline:
as §1

Experiment [17] has as its system Escherichia coli. Nature of the experiment: Antibacterial activity against Escherichia coli ATCC 25922 at 500 ug/disk after overnight incubation by agar diffusion test. The settings on record: read-out: Diameter of inhibition zone. Put shortly:
as §1

Experiment [18] relates to Bacillus cereus. Nature of the experiment: Antibacterial activity against Bacillus cereus ATCC 11778 at 250 ug/disk after overnight incubation by agar diffusion test. The settings on record: read-out: Diameter of inhibition zone. In outline:
as §1

Experiment [19] relates to Bacillus cereus. Nature of the experiment: Antibacterial activity against Bacillus cereus ATCC 11778 at 10 ug/disk after overnight incubation by agar diffusion test. As to conditions: for zone of inhibition at 10 µg/disc: read-out: Diameter of inhibition zone. Put shortly: as §1
The test system of experiment [20] is Pseudomonas aeruginosa. Nature of the experiment: Antibacterial activity against Pseudomonas aeruginosa ATCC 27853 at 10 ug/disk after overnight incubation by agar diffusion test. The settings on record: read-out: Diameter of inhibition zone. Put shortly:
as §1

Experiment [21] relates to Staphylococcus aureus. Put plainly: Antibacterial activity against Staphylococcus […] at 10 ug/disk after overnight incubation by agar diffusion test. The settings on record: read-out: Diameter of inhibition zone. Put shortly:
as §1

Experiment [22] deals with Staphylococcus aureus. Put plainly: Antibacterial activity against Staphylococcus […] at 30 ug/disk after overnight incubation by agar diffusion test. As to conditions: read-out: Diameter of inhibition zone. Put shortly: (§2)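 Commercial antibiotic control disks were placed on agar plates seeded with the named strain. Plates were incubated overnight at 37 °C, and the diameter of the inhibition zone around each disk was measured in mm.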

The test system of experiment [23] is Pseudomonas aeruginosa. Nature of the experiment: Antibacterial activity against Pseudomonas aeruginosa ATCC 27853 at 30 ug/disk after overnight incubation by agar diffusion test. The settings on record: read-out: Diameter of inhibition zone. In outline: as §2
Experiment [24] relates to Stenotrophomonas maltophilia. Put plainly: Antibacterial activity against Stenotrophomonas maltophilia ATCC 13637 at 30 ug/disk after overnight incubation by agar diffusion test. The settings on record: read-out: Diameter of inhibition zone. Put shortly:
as §2

The test system of experiment [25] is Escherichia coli. Nature of the experiment: Antibacterial activity against Escherichia coli ATCC 25922 at 30 ug/disk after overnight incubation by agar diffusion test. As to conditions: read-out: Diameter of inhibition zone. Put shortly:
as §2

Experiment [26] relates to Streptococcus agalactiae. Put plainly: Antibacterial activity against Streptococcus agalactiae ATCC 13813 at 30 ug/disk after overnight incubation by agar diffusion test. The settings on record: read-out: Diameter of inhibition zone. In outline:
as §2

Experiment [27] has as its system Klebsiella pneumoniae subsp. pneumoniae. Put plainly: Antibacterial activity against Klebsiella pneumoniae subsp. pneumoniae ATCC 13833 at 30 ug/disk after overnight incubation by agar diffusion test. As to conditions: read-out: Diameter of inhibition zone. In outline:
as §2

Experiment [28] deals with Bacillus cereus. Nature of the experiment: Antibacterial activity against Bacillus cereus ATCC 11778 at 30 ug/disk after overnight incubation by agar diffusion test. As to conditions: read-out: Diameter of inhibition zone. In outline: as §2

As a reminder, the zone of inhibition is the extent of the growth-free halo in a diffusion test. Regarding `CCCC[S+]([O-])SC` (stereo not drawn), the zone of inhibition at 250 µg/disc was found to be 16 mm in experiment [1]; 22 mm in [6]; 0 mm in experiment [7]; 12 mm in experiment [9]; 0 mm in experiment [13]; 30 mm in experiment [14]. Moreover, the zone of inhibition at 250 µg/disc in [18] was determined as 30 mm. The zone of inhibition at 10 µg/disc in experiment [2], in [3], in experiment [10], in experiment [12], in experiment [19] and in experiment [20] was 0 mm each time. The zone of inhibition at 10 µg/disc in experiment [21] came to 8 mm. The zone of inhibition at 500 µg/disc turned out to be 0 mm in experiment [4]; 18 mm in [5]; 14 mm in experiment [8]; 34 mm in [11]; 8 mm in experiment [15]; 38 mm in experiment [16]. Further, the zone of inhibition at 500 µg/disc in experiment [17] turned out to be 24 mm.

Turning to GENTAMICIN, the inhibition zone (IZ) in experiment [2] was determined as 20 mm; in experiment [10], 18 mm; in experiment [12] it was 22 mm; in [19], 22 mm.

Turning to `CCCCS[S+](C)[O-]` (stereo not drawn), the zone of inhibition at 250 µg/disc stood at 12 mm in experiment [1]; 14 mm in [6]; 16 mm in experiment [7]; 12 mm in experiment [9]; 0 mm in [13]; 20 mm in experiment [14]. In addition, the zone of inhibition at 250 µg/disc in [18] is 22 mm. For the same molecule, the zone of inhibition at 10 µg/disc in experiment [2], in experiment [3], in experiment [10], in [12], in experiment [19] and in experiment [20] was 0 mm in each case. Moreover, the zone of inhibition at 10 µg/disc in experiment [21] is 0 mm. Also, the zone of inhibition at 500 µg/disc in experiment [4] turned out to be 24 mm; in [5], 20 mm; in experiment [8] it was 17 mm; in experiment [11], 28 mm; in experiment [15], 0 mm; in experiment [16], 26 mm. The zone of inhibition at 500 µg/disc in experiment [17] was found to be 20 mm.

`CCCCS[S+]([O-])CCCC` (stereo not drawn): the zone of inhibition at 250 µg/disc in experiment [1] stood at 8 mm; in [6], 10 mm; in experiment [7], 30 mm; in [9], 8 mm; in [13], 0 mm; in [14] it was 34 mm. In [18], the zone of inhibition at 250 µg/disc amounted to 34 mm. Also, the zone of inhibition at 10 µg/disc in experiment [2] is 0 mm; in [3] it was 0 mm; in [10], 0 mm; in [12], 0 mm; in experiment [19], 8 mm; in experiment [20] it was 0 mm. Moreover, in [21], the zone of inhibition at 10 µg/disc turned out to be 10 mm. Also, the zone of inhibition at 500 µg/disc in experiment [4] turned out to be 34 mm; in experiment [5], 8 mm; in experiment [8] it was 16 mm; in experiment [11] it was 40 mm; in experiment [15] it was 0 mm; in experiment [16], 38 mm. For the same molecule, the zone of inhibition at 500 µg/disc in experiment [17] stood at 16 mm.

`CC1(C)S[C@@H]2[C@H](NC(=O)[C@H](N)c3ccccc3)C(=O)N2[C@H]1C(=O)O` [AMPICILLIN]: the zone of inhibition at 10 µg/disc in [2] was determined as 0 mm; in experiment [3], 18 mm; in experiment [10], 30 mm; in [12], 0 mm; in [19], 7 mm; in [20] it was 0 mm. For the same molecule, the zone of inhibition at 10 µg/disc in experiment [21] was determined as 38 mm.

As to `CN(C)[C@@H]1C(O)=C(C(N)=O)C(=O)[C@@]2(O)C(O)=C3C(=O)c4c(O)cccc4[C@@](C)(O)[C@H]3C[C@@H]12` [TETRACYCLINE], the zone of inhibition at 30 µg/disc in experiment [22] was found to be 20 mm; in experiment [23], 10 mm; in [24], 13 mm; in experiment [25], 18 mm; in [26], 28 mm; in experiment [27], 18 mm. Besides, the zone of inhibition at 30 µg/disc in [28] stood at 27 mm.

For the molecule `O=C(N[C@H](CO)[C@H](O)c1ccc([N+](=O)[O-])cc1)C(Cl)Cl` [CHLORAMPHENICOL], the zone of inhibition at 30 µg/disc in experiment [22] was 18 mm; in [23] it was 0 mm; in experiment [24], 22 mm; in [25], 20 mm; in experiment [26], 23 mm; in experiment [27], 24 mm. Further, in experiment [28], the zone of inhibition at 30 µg/disc amounted to 20 mm.
